According to article PMC11571122 (RSC Advances, 2024):

Legend:
[1] = target: human Gal-1 (Homo sapiens, UniProt P09382); assay: Fluorescence spectroscopy binding constant, Gal-1; conditions: for Gal-1 Ka: fluorescence, modified Stern–Volmer plot, 25 mM Tris-HCl pH 8
Summary of the method: (§1)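 Human Gal-1 was cloned into pET-28a(+), expressed in E. coli BL21(DE3) and purified by Ni2+-NTA. Gal-3 and LdPase were produced similarly. Buffers: Gal-1 and Gal-3 in 25 mM Tris-HCl pH 8; LdPase in sodium phosphate pH 7. Intrinsic emission was scanned 300–400 nm (excitation 280 nm, 100 nm min−1) across ligand concentrations. Ka came from a modified Stern–Volmer plot of the log quenching term (F0 = no ligand, F = with ligand) versus log ligand concentration.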

[2] = system: Leishmania donovani phosphatase (LdPase); assay: Fluorescence spectroscopy binding, LdPase
Summary of the method: as §1

[3] = system: Gal-1; assay: Gal-1 ELISA enzymatic assay; assay type: cell-based, human; conditions: 20 μM, 24 h, HCT-116 cells
Summary of the method: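 HCT-116 cells were treated with test compound at 20 μM for 24 h, and the secreted-protein supernatant was collected. Equal amounts were diluted 2-fold in calibrator diluent and incubated 2 h at room temperature with shaking on human Gal-1 ELISA plates (commercial kit, manufacturer's protocol), then washed. HRP-conjugated Gal-1 polyclonal antibody was added for 2 h, then substrate for 30 min, then stop solution. Absorbance was read at 450 nm.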

[4] = target: human Gal-3 (Homo sapiens, UniProt P17931); assay: Fluorescence spectroscopy binding constant, Gal-3; conditions: for binding to Gal-3 compared to Gal-1: fluorescence spectroscopy; for Gal-3 Ka: fluorescence, 25 mM Tris-HCl pH 8
Summary of the method: as §1

Chain of human Gal-1 (P09382 whole entry): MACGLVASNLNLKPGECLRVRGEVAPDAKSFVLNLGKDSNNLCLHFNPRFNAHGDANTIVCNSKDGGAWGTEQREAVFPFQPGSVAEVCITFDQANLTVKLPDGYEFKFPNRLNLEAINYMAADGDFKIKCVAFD
Chain of human Gal-3 (P17931 whole entry): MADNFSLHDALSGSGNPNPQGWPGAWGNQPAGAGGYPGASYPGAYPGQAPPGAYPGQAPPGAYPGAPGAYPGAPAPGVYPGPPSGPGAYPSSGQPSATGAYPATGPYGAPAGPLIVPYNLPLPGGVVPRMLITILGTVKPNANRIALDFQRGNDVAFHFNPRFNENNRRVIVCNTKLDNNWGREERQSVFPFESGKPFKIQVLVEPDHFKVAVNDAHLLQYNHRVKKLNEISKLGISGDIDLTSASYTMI

Substance: 2-(2,6-Dimethylmorpholino)-N-(5-(2-oxo-2H-chromen-3-yl)thiazol-2-yl)acetamide [Compound 10e]
- Gal-1 Ka [1]: 6.5 10^4 M^−1

Substance: 2-(4-(2-Hydroxyethyl)piperazin-1-yl)-N-(5-(2-oxo-2H-chromen-3-yl)thiazol-2-yl)acetamide [Compound 10c]
- Gal-1 Ka [1]: 4.1 10^4 M^−1

Substance: 2-(4-(2-Methoxyphenyl)piperazin-1-yl)-N-(5-(2-oxo-2H-chromen-3-yl)thiazol-2-yl)acetamide [Compound 10g]
- Gal-1 binding constant (Ka) ([1]; fluorescence spectroscopy): 98000 M⁻¹
- Gal-1 Ka [1]: 9.8 10^4 M^−1
- binding to LdPase [2]: no detectable binding
- % Inhibition (EA) [3]: 58.19 ± 3.28%
- binding to Gal-3 compared to Gal-1 [4]: significantly lower binding
- Gal-3 Ka [4]: 1.0 10^−6 M^−1

Substance: 2-(4-(4-Nitrophenyl)piperazin-1-yl)-N-(5-(2-oxo-2H-chromen-3-yl)thiazol-2-yl)acetamide [Compound 10h]
- % Inhibition (EA) [3]: <10%

Substance: 2-(4-Ethylpiperazin-1-yl)-N-(5-(2-oxo-2H-chromen-3-yl)thiazol-2-yl)acetamide [Compound 10b]
- Gal-1 Ka [1]: 2.1 10^4 M^−1

Substance: 2-(4-Methylpiperidin-1-yl)-N-(5-(2-oxo-2H-chromen-3-yl)thiazol-2-yl)acetamide [Compound 10i]
- % Inhibition (EA) [3]: <10%

Substance: N-(5-(2-Oxo-2H-chromen-3-yl)thiazol-2-yl)-2-(4-(pyridin-2-yl)piperazin-1-yl)acetamide [Compound 10f]
- Gal-1 Ka [1]: 9.3 10^4 M^−1
- binding to LdPase [2]: no detectable binding
- % Inhibition (EA) [3]: 80.57 ± 1.77%
- binding to Gal-3 compared to Gal-1 [4]: significantly lower binding
- Gal-3 Ka [4]: 1.1 10^−6 M^−1

Substance: N-(5-(2-Oxo-2H-chromen-3-yl)thiazol-2-yl)-2-(4-phenylpiperazin-1-yl)acetamide [Compound 10d]
- Gal-1 Ka [1]: 6.6 10^4 M^−1
- % Inhibition (EA) [3]: 56.73 ± 2.13%

Substance: N-(5-(2-Oxo-2H-chromen-3-yl)thiazol-2-yl)-2-(piperazin-1-yl)acetamide [Compound 10a]
- Gal-1 Ka [1]: 8.8 10^4 M^−1
- % Inhibition (EA) [3]: 58.19 ± 1.12%
